APOBEC3A inh – human APOBEC3A DNA deaminase inhibition. inhibition, % at 20 µM. recombinant A3A, FAM/TAMRA ssDNA deamination fluorescence. actives 0.41% (n = 330,000);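 active = at least 40% inhibition at 20 µM here, with at most 30% in a related deaminase screen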;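 note: plate controls were A3A with DMSO for no effect and wells lacking A3A enzyme for full effect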
Target sequence (P31941 whole entry, looked up): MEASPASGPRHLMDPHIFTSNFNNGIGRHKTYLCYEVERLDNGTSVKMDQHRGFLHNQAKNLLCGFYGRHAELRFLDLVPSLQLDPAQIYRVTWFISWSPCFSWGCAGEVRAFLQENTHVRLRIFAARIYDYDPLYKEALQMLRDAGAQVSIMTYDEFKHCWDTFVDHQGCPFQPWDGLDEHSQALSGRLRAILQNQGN
UCH37 DUB inh – human UCH37 deubiquitinating enzyme inhibition | Q9Y5K5 | actives 0.33% (n = 330,000) | inhibition, % (test concentration not listed) | purified proteasome/UCH37, Ub-AMC cleavage fluorescence | AID 588478;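 active = mean inhibition over replicate wells above about 20%, limit read from the data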;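 note: 0% = compound-free wells with enzyme and 100% = wells lacking proteasome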
Target sequence (Q9Y5K5 whole entry, looked up): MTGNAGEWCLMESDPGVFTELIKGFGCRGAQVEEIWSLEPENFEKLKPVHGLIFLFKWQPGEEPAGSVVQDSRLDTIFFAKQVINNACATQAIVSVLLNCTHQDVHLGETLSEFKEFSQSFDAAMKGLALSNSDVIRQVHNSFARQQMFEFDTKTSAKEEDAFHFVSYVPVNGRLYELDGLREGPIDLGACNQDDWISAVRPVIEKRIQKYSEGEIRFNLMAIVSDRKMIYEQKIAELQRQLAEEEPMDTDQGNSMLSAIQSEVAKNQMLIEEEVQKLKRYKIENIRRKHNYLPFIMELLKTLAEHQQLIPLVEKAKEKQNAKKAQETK
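assay system = human UCH37 enzyme supplied as purified proteasome complex | amount = proteasome at 0.15 nM in the dispensed enzyme solution | schedule = 30 min compound-proteasome preincubation then 25 min substrate reaction, room temperature | measured by = fluorescence, ex 355 nm, em 460 nm | benchmarks = no-proteasome wells (full inhibition) and compound-free wells (no inhibition)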
PolyA inhibitor – yeast polyadenylation inhibition; S. cerevisiae SKY197-pL101 polyadenylation reporter, beta-gal luminescence; efflux-impaired pdr1/pdr3 knockout yeast; score 100 = 6 SD above DMSO; activity score, % at 12 µM; actives 0.02% (n = 300,000); AID 1875;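 active = lowest replicate activity score at least 50, where 100 means six control SD above control mean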;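 note: yeast exposed to compound for 9 h at 30 °C; higher score means more reporter readthrough which indicates perturbed polyadenylation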
Arr AP2 block – inhibitors of human beta-arrestin and AP2 interaction | FITC-arrestin peptide / GST-AP2 beads, flow cytometry; AP2 beta2 appendage carries R879A mutation | AID 504490 | inhibition, % at 10 µM | actives 0.31% (n = 340,000);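 active = inhibition above a set limit, near 3 SD of compounds lacking own fluorescence, cut at about 54% in these data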;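 note: plate controls were DMSO wells for no effect and 5 µM unlabelled arrestin peptide for full effect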
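System: GST-AP2 R879A glutathione beads; medium: PBS, Tween 20 0.05%, BSA 0.1%; reagent: fluorescein-tagged arrestin peptide at 50 nM final; schedule: pre-incubation 12 min, peptide binding 1 h, room temperature; detection: flow cytometry, FL1 (488/535 nm); read-out: inhibition as reduced fluorescein signal on beads, percent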
AHR activator – activates the human aryl hydrocarbon receptor; AHR-responsive luciferase reporter cells, luminescence; activation, % at 5 µM; actives 2.5% (n = 320,000); in the data active = activation above about 47%;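 note: 0% = vehicle wells and 100% = reference agonist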
APOBEC3G inh – APOBEC3G (human) deaminase inhibition; Q9HC16; inhibition, % at 20 µM; actives 0.28% (n = 330,000); recombinant A3G, ssDNA deamination FAM/TAMRA fluorescence;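 active = inhibition of at least 40% at 20 µM, with no more than 30% in the related APOBEC3A deaminase screen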;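 note: plate controls were DMSO wells with A3G for no effect and wells lacking A3G enzyme for full effect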
* marks the source's active call; other numbers are inactive results; ? = inconclusive; . = no result given. Compounds with a hit are over-represented: about 3.4% of the library has one in this group of screens.

SMILES	APOBEC3A inh	UCH37 DUB inh	PolyA inhibitor	Arr AP2 block	AHR activator	APOBEC3G inh
CCOC(=O)C(=NNc1ccccc1)c1csc(Nc2ccc(C)cc2)n1	.	7.9	.	.	.	.
COc1ccccc1NS(=O)(=O)c1cccc(C(=O)NN=C(C)c2ccncc2)c1	.	3.9	.	.	.	.
COc1cc(SC)ccc1C(=O)Nc1nccs1	-1.7	5.7	-29.0	2.7	52.4*	-4.9
Cc1ccc(C)c(N)c1	-1.0	-1.0	.	0.1	-0.4	-5.3
COC(=O)CCC(=O)NC(=S)Nc1sc(C)c(C)c1C(N)=O	-7.4	.	-11.7	0.1	12.3	2.2
Cc1ccc(/C=N\NC(=O)c2csnn2)cc1	6.8	.	-8.9	-13.7	48.8*	1.6
O=C(O)CCC(=NNC(=O)c1ccccc1Br)c1ccccc1	.	3.2	.	.	.	.
O=C(CN1C(=O)c2ccccc2C1=O)c1ccccc1	-1.5	2.4	-10.9	-3.8	33.4	-9.6
S=c1nc(-c2ccccc2)c(-c2ccccc2)n[nH]1	-4.4	.	-12.3	43.1	0.1	-9.1
COC(=O)c1[nH]c2ccc(F)cc2c1NC(=O)C1=COCCO1	-7.8	-1.0	5.8	23.8	22.6	-5.5
COc1ccc(Nc2nccc(-c3ccc([N+](=O)[O-])cc3)n2)cc1	-7.6	3.3	-3.1	-0.4	61.3*	-9.9
CCC(C)c1ccccc1NC(=O)c1cc2cccc([N+](=O)[O-])c2[nH]1 (configuration not stated)	5.0	5.5	21.2	20.1	55.1*	6.0
COc1ccccc1/C=C/C=NNC(=O)CCn1cnc2ccccc21	.	2.9	.	.	.	.
Cc1nc2ccc(NC(=O)c3cccs3)cc2s1	-0.7	1.4	-17.7	3.8	2.1	-1.6
O=C(CSCc1ccccc1)NN=Cc1ccccc1OCc1ccccc1	.	2.9	.	.	.	.
Cc1cc[n+](-c2[nH]c(=O)sc2C=NNC([S-])=Nc2ccccc2)cc1	.	22.7*	.	.	.	.
O=C(NN=Cc1cccc(O)c1)c1ccc(NC(=O)c2cccc([N+](=O)[O-])c2)cc1	.	0.9	.	.	.	.
Cc1c(=O)n(OCc2cccc(F)c2)c2ccccc2[n+]1[O-]	0.1	-12.3	1.0	7.2	84.0*	-2.9
CCc1noc(C)c1C(=O)N1CCN(S(=O)(=O)c2ccc(Cl)cc2)CC1	-2.2	-1.8	.	-10.0	0.5	-6.3
COc1ccc(/C=N/Nc2ncnc3sc(C)c(C)c23)cc1	1.8	.	11.8	-8.3	61.5*	-2.2
Cc1nc(NC(=O)c2ccco2)sc1-c1csc(Nc2ccc(Cl)cc2)n1	1.8	.	-5.4	30.7	75.4*	6.7
CCN(CC)C(=O)COc1ccc(C(C)=NNC(=O)c2ccccc2O)cc1	.	5.0	.	.	.	.
Cc1cc(C)nc(SCC(=O)NN=Cc2cccn2-c2cccc(C(F)(F)F)c2)n1	.	5.0	.	.	.	.
CCC(=O)n1nc(-c2ccccc2)nc1N	-1.7	22.5*	-2.1	-6.8	0.6	-6.3
COc1ccc(Cl)cc1NC(=O)CN(C)C(=O)C1CC(=O)N(Cc2ccc(C)cc2)C1 (configuration not stated)	2.6	2.7	-1.5	1.9	7.5	2.9
SMILES	APOBEC3A inh	UCH37 DUB inh	PolyA inhibitor	Arr AP2 block	AHR activator	APOBEC3G inh
Nc1ccc2nn(-c3cccc4ccccc34)nc2c1	-2.7	-244.7	12.0	23.8	48.0*	-1.3
Cc1cc(/C=C2/C(=N)N3C(c4ccccc4)=CSC3=NC2=O)c(C)n1-c1ccc(Cl)cc1	.	-1.2	.	-4.4	.	.
CNC(=O)c1ccsc1NC(=O)c1ccccc1	-0.5	8.3	21.1	-3.1	49.4*	-2.6
Cc1cc(NC(=O)c2ccc(Cl)cc2)n(CCOC(=O)c2ccc(Cl)cc2)n1	0.3	2.0	10.4	-7.8	32.0	-0.9
O=S(=O)(NN=Cc1ccc2c(c1)OCO2)c1ccc(Br)cc1	.	5.8	.	.	.	.
CCOC(=O)c1[nH]c2ccccc2c1NC(=S)Nc1cccc(C)c1	-4.4	5.0	?	14.5	72.4*	1.7
CCCCNc1c(-c2cccc(-c3cc(C(C)=O)cs3)c2)nc2cc(C)ccn12	-2.9	3.8	2.5	15.1	55.3*	0.5
Cc1[nH]nc(Nc2ccc(Br)cc2)c1[N+](=O)[O-]	4.2	3.0	-2.8	0.8	125.1*	-0.2
Cc1ccc(NC(=O)c2sc3nc4c(c(-c5ccco5)c3c2N)CCC4)cc1	22.7	-0.4	2.2	32.7	60.3*	-9.8
C=CCOc1cccc(C(=O)Nc2ncn[nH]2)c1	-4.6	0.4	-15.4	5.5	57.8*	-5.9
Cc1nc2cc(NCc3nc4ccccc4n3Cc3ccccc3)ccc2n1C	-0.3	1.8	7.5	27.5	27.0	-2.6
COC(=O)C(=NNc1ccc(Cl)cc1)Sc1nnc(-c2ccc(OC)cc2)n1C	.	1.6	.	.	.	.
COc1ccc(NCC(=O)NN=Cc2c(C)nn(Cc3ccccc3)c2Cl)cc1	.	2.8	.	.	.	.
Nc1c(C(=O)Nc2ccc(F)cc2)sc2nc(-c3ccco3)ccc12	5.9	-50.6	-8.5	28.7	72.2*	2.2
O=C(C(=O)c1ccc(O)c(O)c1)c1ccc(O)c(O)c1	.	23.5*	.	8.5	.	.
NS(=O)(=O)c1ccc(NN=C2CCCCC2C2CCCCC2)c([N+](=O)[O-])c1 (configuration not stated)	.	7.6	.	.	.	.
CCSC1=N/C(=C\C=C2/Oc3ccccc3N2CC)C(=O)S1	16.0	6.0	-4.6	17.2	74.5*	0.0
O=[N+]([O-])c1ccc2nc(SCc3cn4cc(Cl)ccc4n3)[nH]c2c1	1.1	4.8	2.1	0.0	77.6*	-6.9
CC(=NNC(=O)c1ccc(C)s1)c1ccncc1	.	4.3	.	.	.	.
Cn1c(-[n+]2c(-c3ccccc3)cc(-c3ccccc3)cc2-c2ccccc2)nc2c([N+](=O)[O-])cccc21	38.1	-12.2	-20.3	-2.9	68.4*	11.1
CN(C)Cc1c(C(=O)Nc2ccccc2)[nH]c2ccccc12	1.2	0.2	7.1	-2.6	72.2*	1.2
Cc1cc(C)n2nc(C(=O)NN=Cc3c4ccccc4cc4ccccc34)nc2n1	.	-19.5	.	.	.	.
CN(CCCN1CCOCC1)Cc1cn(C)nc1-c1ccccc1F	4.2	0.3	-12.9	-11.6	0.9	-10.2
CCOC(=O)c1[nH]c(=O)[nH]c1CSc1nc(C)cc(C)n1	1.7	5.6	5.0	-2.0	48.4*	-3.5
O=C(Nc1ccc(Cl)cc1)c1cncs1	-4.1	1.2	10.8	29.2	67.6*	-8.6
Cc1cc(NC(=S)Nc2cccc3ccccc23)n[nH]1	-1.9	.	3.4	-25.8	51.9*	-5.2
CN(C)c1ccc(CC2C(=O)Nc3ccccc32)cc1 (configuration not stated)	-5.0	7.3	1.5	23.7	15.3	44.6*
COc1cc(C=NNC(=O)Cc2ccccc2)cc([N+](=O)[O-])c1O	.	21.9*	.	.	.	.
CC(=NNC(=S)NC(C)C)c1ccc(Cl)c([N+](=O)[O-])c1	.	5.7	.	.	.	.
COc1ccc(C(=O)NN=C(C)c2cccc(NC(=O)c3ccncc3)c2)cc1OC	.	2.5	.	.	.	.
